{"source": "ChEMBL document CHEMBL2169866", "about": "“Antihypertensive profile of 2-thienyl-3,4-methylenedioxybenzoylhydrazone is mediated by activation of the A2A adenosine receptor” (Eur J Med Chem, 2012)", "key": {"Rattus norvegicus [1]": {"system": "Rattus norvegicus", "assay": "Antihypertensive activity in spontaneous hypertensive rat assessed as reduction in systolic blood pressure at 20 mg/kg/day, po for 7 days (reference value: 121.2 +/- 4.5 mmHg)", "type": "functional, Artery", "in_short": "(§1)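 Male SHR, 13 weeks old, received 20 mg/kg orally once daily for 14 days. Noninvasive tail-cuff plethysmography 4 h post-dose gave systolic pressure, diastolic pressure and heart rate. Measurements were made at baseline and on days 1, 3, 5, 7, 11 and 14. n = 6, mean ± SEM.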"}, "Rattus norvegicus [2]": {"system": "Rattus norvegicus", "assay": "Antihypertensive activity in spontaneous hypertensive rat assessed as reduction in systolic blood pressure at 20 mg/kg/day, po for 14 days (reference value: 121.2 +/- 4.5 mmHg)", "type": "functional, Artery", "in_short": "as §1"}, "Rattus norvegicus [3]": {"system": "Rattus norvegicus", "assay": "Antihypertensive activity in spontaneous hypertensive rat assessed as reduction in diastolic blood pressure at 20 mg/kg/day, po for 7 days (reference value: 72.6 +/- 4.7 mmHg)", "type": "functional, Artery", "in_short": "as §1"}, "Rattus norvegicus [4]": {"system": "Rattus norvegicus", "assay": "Antihypertensive activity in spontaneous hypertensive rat assessed as reduction in diastolic blood pressure at 20 mg/kg/day, po for 14 days (reference value: 72.6 +/- 4.7 mmHg)", "type": "functional, Artery", "in_short": "as §1"}, "Rattus norvegicus [5]": {"system": "Rattus norvegicus", "assay": "Effect on heart rate in spontaneous hypertensive rat at 20 mg/kg/day, po for 7 days (reference value: 383 +/- 21 bpm)", "type": "organism-based", "set-up": "route oral", "conditions": "in vivo, 168 h", "in_short": "as §1"}, "Rattus norvegicus [6]": {"system": "Rattus norvegicus", "assay": "Effect on heart rate in spontaneous hypertensive rat at 20 mg/kg/day, po for 14 days (reference value: 383 +/- 21 bpm)", "type": "organism-based", "set-up": "route oral", "conditions": "in vivo, 336 h", "in_short": "as §1"}, "[7]": {"target": "T1, Adenosine receptor A1 (Homo sapiens) (UniProt P30542)", "T1 sequence (whole entry)": "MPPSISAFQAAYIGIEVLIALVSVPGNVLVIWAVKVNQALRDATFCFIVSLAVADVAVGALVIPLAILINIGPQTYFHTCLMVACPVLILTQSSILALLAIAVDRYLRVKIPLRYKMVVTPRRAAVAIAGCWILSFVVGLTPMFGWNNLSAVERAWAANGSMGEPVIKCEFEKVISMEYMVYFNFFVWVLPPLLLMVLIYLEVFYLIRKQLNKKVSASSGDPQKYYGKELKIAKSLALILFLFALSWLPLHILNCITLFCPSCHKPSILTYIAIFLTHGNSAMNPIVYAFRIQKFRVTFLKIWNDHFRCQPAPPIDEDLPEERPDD", "assay": "Displacement of [3H]CCPA from human recombinant A1 receptor expressed in CHO cells at 10 uM", "type": "cell-based", "in_short": "(§2)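 Radioligand competition binding used agonist radioligands at these levels: [3H]CCPA 1 nM for A1, [3H]CGS21680 6 nM for A2A, and [125I]AB-MECA 0.15 nM for A3. Results are expressed as percent inhibition of control specific binding: 100 − (measured specific binding / control specific binding × 100).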"}, "[8]": {"target": "Adenosine receptor A2a (Homo sapiens) (UniProt P29274)", "sequence (P29274 whole entry)": "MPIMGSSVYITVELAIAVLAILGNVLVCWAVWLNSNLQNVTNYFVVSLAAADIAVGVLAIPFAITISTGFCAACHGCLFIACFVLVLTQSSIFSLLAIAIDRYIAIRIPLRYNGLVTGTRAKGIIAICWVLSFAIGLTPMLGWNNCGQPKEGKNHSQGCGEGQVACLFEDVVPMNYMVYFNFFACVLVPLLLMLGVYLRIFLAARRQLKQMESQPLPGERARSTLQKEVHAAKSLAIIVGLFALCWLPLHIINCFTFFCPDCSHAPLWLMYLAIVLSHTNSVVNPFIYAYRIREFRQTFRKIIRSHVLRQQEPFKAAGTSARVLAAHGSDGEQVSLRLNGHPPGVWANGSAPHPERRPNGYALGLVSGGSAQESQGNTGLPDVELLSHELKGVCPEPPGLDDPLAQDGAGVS", "assay": "Displacement of [3HCGS21680 from human recombinant A2A receptor expressed in HEK293 cells at 10 uM", "type": "cell-based", "in_short": "as §2"}, "[9]": {"target": "T2, Adenosine receptor A3 (Homo sapiens) (UniProt P0DMS8)", "T2 sequence (whole entry)": "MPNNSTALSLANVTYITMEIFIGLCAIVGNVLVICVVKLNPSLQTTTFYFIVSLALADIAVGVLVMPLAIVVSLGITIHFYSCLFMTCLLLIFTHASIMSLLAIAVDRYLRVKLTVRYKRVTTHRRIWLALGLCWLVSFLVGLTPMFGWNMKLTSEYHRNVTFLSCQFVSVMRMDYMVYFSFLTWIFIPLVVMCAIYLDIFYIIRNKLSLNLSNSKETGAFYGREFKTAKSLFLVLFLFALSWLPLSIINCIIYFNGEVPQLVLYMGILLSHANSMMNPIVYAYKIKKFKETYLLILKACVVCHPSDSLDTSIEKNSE", "assay": "Displacement of [[125I]AB-MECA from human recombinant A3 receptor expressed in HEK293 cells at 10 uM", "type": "cell-based", "in_short": "as §2"}, "Aorta [10]": {"system": "Aorta", "assay": "Vasorelaxation activity in WKY rat aortic rings with denuded endothelium assessed as reduction in phenylephrine-induced contraction relative to untreated control", "type": "functional", "set-up": "scale not given: the % may be the effect or the level left", "in_short": "(§3)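 Isolated thoracic aortic rings from WKY rats were studied by isometric tension recording. Endothelium was judged intact when acetylcholine gave >80% relaxation, and was removed mechanically where stated. Rings were precontracted with a single phenylephrine concentration (10), then exposed to cumulative test concentrations (1–300). DMSO served as control. L-NAME, ZM 241385 (100 nM) or glibenclamide (5 µM) were added 20 min before phenylephrine. IC50 was derived per experiment. n = 6, mean ± SEM.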"}, "Aorta [11]": {"system": "Aorta", "assay": "Vasorelaxation activity in WKY rat aortic rings with intact endothelium assessed as reduction in phenylephrine-induced contraction relative to untreated control", "type": "functional", "set-up": "scale not given: the % may be the effect or the level left", "in_short": "as §3"}, "Aorta [12]": {"system": "Aorta", "assay": "Vasorelaxation activity in WKY rat aortic rings with denuded endothelium assessed as reduction in phenylephrine-induced contraction in presence of 5 uM KATP channel blocker glibenclamide", "type": "functional", "set-up": "scale not given: the % may be the effect or the level left", "in_short": "as §3"}, "Aorta [13]": {"system": "Aorta", "assay": "Vasorelaxation activity in WKY rat aortic rings with intact endothelium assessed as reduction in phenylephrine-induced contraction in presence of 100 nM A2A antagonist ZM241385", "type": "functional", "set-up": "scale not given: the % may be the effect or the level left", "in_short": "as §3"}, "Aorta [14]": {"system": "Aorta", "assay": "Vasorelaxation activity in WKY rat aortic rings with intact endothelium assessed as reduction in phenylephrine-induced contraction in presence of 100 uM NOS inhibitor L-NAME", "type": "functional", "set-up": "scale not given: the % may be the effect or the level left", "in_short": "as §3"}, "Aorta [15]": {"system": "Aorta", "assay": "Vasorelaxation activity in WKY rat aortic rings with intact endothelium assessed as reduction in phenylephrine-induced contraction", "type": "functional, tissue-based", "in_short": "as §3"}, "Rattus norvegicus [16]": {"system": "Rattus norvegicus", "assay": "Effect on heart rate in WKY rat at 10 mg/kg/day, ip for 7 days (reference value: 383 +/- 21 bpm)", "conditions": "in vivo, 168 h"}, "Rattus norvegicus [17]": {"system": "Rattus norvegicus", "assay": "Effect on heart rate in WKY rat at 10 mg/kg/day, ip for 14 days (reference value: 383 +/- 21 bpm)", "conditions": "in vivo, 336 h"}, "Rattus norvegicus [18]": {"system": "Rattus norvegicus", "assay": "Effect on diastolic blood pressure in WKY rat at 10 mg/kg/day, ip for 7 days (reference value: 72.6 +/- 4.7 mmHg)", "conditions": "in vivo, 168 h"}, "Rattus norvegicus [19]": {"system": "Rattus norvegicus", "assay": "Effect on systolic blood pressure in WKY rat at 10 mg/kg/day, ip for 7 days (reference value: 121.1 +/- 4.5 mmHg)", "conditions": "in vivo, 168 h"}, "Rattus norvegicus [20]": {"system": "Rattus norvegicus", "assay": "Effect on diastolic blood pressure in WKY rat at 10 mg/kg/day, ip for 14 days (reference value: 72.6 +/- 4.7 mmHg)", "conditions": "in vivo, 336 h"}, "Rattus norvegicus [21]": {"system": "Rattus norvegicus", "assay": "Effect on systolic blood pressure in WKY rat at 10 mg/kg/day, ip for 14 days (reference value: 121.1 +/- 4.5 mmHg)", "conditions": "in vivo, 336 h"}, "Rattus norvegicus [22]": {"system": "Rattus norvegicus", "assay": "Effect on heart rate in spontaneous hypertensive rat at 10 mg/kg/day, ip for 7 days (reference value: 419 +/- 11 bpm)", "conditions": "in vivo, 168 h"}, "Rattus norvegicus [23]": {"system": "Rattus norvegicus", "assay": "Effect on heart rate in spontaneous hypertensive rat at 10 mg/kg/day, ip for 14 days (reference value: 419 +/- 11 bpm)", "conditions": "in vivo, 336 h"}, "Rattus norvegicus [24]": {"system": "Rattus norvegicus", "assay": "Antihypertensive activity in spontaneous hypertensive rat assessed as reduction in systolic blood pressure at 10 mg/kg/day, ip for 7 days (reference value: 226 +/-11 mmHg)", "conditions": "route intraperitoneal"}, "Rattus norvegicus [25]": {"system": "Rattus norvegicus", "assay": "Antihypertensive activity in spontaneous hypertensive rat assessed as reduction in systolic blood pressure at 10 mg/kg/day, ip for 14 days (reference value: 226 +/-11 mmHg)", "conditions": "route intraperitoneal"}, "Rattus norvegicus [26]": {"system": "Rattus norvegicus", "assay": "Antihypertensive activity in spontaneous hypertensive rat assessed as reduction in diastolic blood pressure at 10 mg/kg/day, ip for 7 days (reference value: 175.9 +/-7.3 mmHg)", "conditions": "route intraperitoneal"}, "Rattus norvegicus [27]": {"system": "Rattus norvegicus", "assay": "Antihypertensive activity in spontaneous hypertensive rat assessed as reduction in diastolic blood pressure at 10 mg/kg/day, ip for 14 days (reference value: 175.9 +/-7.3 mmHg)", "conditions": "route intraperitoneal"}}, "data": [{"compound": "O=C(N/N=C/c1ccc2c(c1)OCO2)c1cccs1", "values": [{"measurement": "Activity", "setting": "Rattus norvegicus [1]", "result": 109, "unit": "mmHg"}, {"measurement": "Activity", "setting": "Rattus norvegicus [2]", "result": 109, "unit": "mmHg"}, {"measurement": "Activity", "setting": "Rattus norvegicus [3]", "result": 79.4, "unit": "mmHg"}, {"measurement": "Activity", "setting": "Rattus norvegicus [4]", "result": 88, "unit": "mmHg"}, {"measurement": "Activity", "setting": "Rattus norvegicus [5]", "result": 379, "unit": "bpm"}, {"measurement": "Activity", "setting": "Rattus norvegicus [6]", "result": 398, "unit": "bpm"}, {"measurement": "inhibition", "setting": "[7]", "result": 29.1, "unit": "%"}, {"measurement": "inhibition", "setting": "[8]", "result": 47.5, "unit": "%"}, {"measurement": "inhibition", "setting": "[9]", "result": 67.5, "unit": "%"}, {"measurement": "Activity", "setting": "Aorta [10]", "result": 28.4, "unit": "%"}, {"measurement": "Activity", "setting": "Aorta [11]", "result": 100, "unit": "%"}, {"measurement": "Activity", "setting": "Aorta [12]", "result": 3.6, "unit": "%"}, {"measurement": "Activity", "setting": "Aorta [13]", "result": 8.3, "unit": "%"}, {"measurement": "Activity", "setting": "Aorta [14]", "result": 9.1, "unit": "%"}, {"measurement": "Activity", "setting": "Aorta [15]", "result": "Dose-dependent effect"}, {"measurement": "IC50", "setting": "Aorta [15]", "result": 6.9, "unit": "µM"}, {"measurement": "Activity", "setting": "Rattus norvegicus [16]", "result": 379, "unit": "bpm"}, {"measurement": "Activity", "setting": "Rattus norvegicus [17]", "result": 398, "unit": "bpm"}, {"measurement": "Activity", "setting": "Rattus norvegicus [18]", "result": 79.4, "unit": "mmHg"}, {"measurement": "Activity", "setting": "Rattus norvegicus [19]", "result": 109, "unit": "mmHg"}, {"measurement": "Activity", "setting": "Rattus norvegicus [20]", "result": 88, "unit": "mmHg"}, {"measurement": "Activity", "setting": "Rattus norvegicus [21]", "result": 109, "unit": "mmHg"}, {"measurement": "Activity", "setting": "Rattus norvegicus [22]", "result": 376, "unit": "bpm"}, {"measurement": "Activity", "setting": "Rattus norvegicus [23]", "result": 344.8, "unit": "bpm"}, {"measurement": "Activity", "setting": "Rattus norvegicus [24]", "result": 126.2, "unit": "mmHg"}, {"measurement": "Activity", "setting": "Rattus norvegicus [25]", "result": 118, "unit": "mmHg"}, {"measurement": "Activity", "setting": "Rattus norvegicus [26]", "result": 106.2, "unit": "mmHg"}, {"measurement": "Activity", "setting": "Rattus norvegicus [27]", "result": 95.5, "unit": "mmHg"}]}]}
